Measured values as given in article PMC9933477 (ACS Omega, 2023).
≈ marks a conversion by molar mass, not a printed value.

Tests used:
U937 cells = U937 cells activated with LPS plus TNFα, RT-PCR of proinflammatory genes; format: cell-based, human; conditions: 1 μM, 24 h, compared to cells exposed only to LPS plus TNFα
GPBAR1 = biological target: T1, GPBAR1 (Homo sapiens, UniProt Q8TDU6); experiment: Luciferase reporter assay; format: cell-based
T1 sequence (Q8TDU6 1-330): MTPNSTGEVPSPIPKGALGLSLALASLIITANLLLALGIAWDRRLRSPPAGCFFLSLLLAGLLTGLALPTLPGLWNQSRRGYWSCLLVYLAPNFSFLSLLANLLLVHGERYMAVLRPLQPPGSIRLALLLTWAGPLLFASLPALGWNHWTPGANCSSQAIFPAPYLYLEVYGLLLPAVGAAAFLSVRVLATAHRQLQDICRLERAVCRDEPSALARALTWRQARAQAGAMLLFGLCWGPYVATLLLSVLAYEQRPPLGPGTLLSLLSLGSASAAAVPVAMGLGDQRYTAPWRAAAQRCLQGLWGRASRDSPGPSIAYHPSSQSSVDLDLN
Method in brief: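 HEK-293T cells transfected with GPBAR1 carry a cAMP-responsive element (CRE) luciferase reporter. Single-point efficacy at 10 μM is scored against TLCA (10 μM) as 100%, as the mean of two experiments ± SD. EC50 comes from concentration-dependent CREB activation in the same transfected cells.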

RORγt = biological target: T2, RORγt (Homo sapiens, UniProt P51449); experiment: Cofactor peptide recruitment assay; format: biochemical
T2 sequence (P51449 251-518): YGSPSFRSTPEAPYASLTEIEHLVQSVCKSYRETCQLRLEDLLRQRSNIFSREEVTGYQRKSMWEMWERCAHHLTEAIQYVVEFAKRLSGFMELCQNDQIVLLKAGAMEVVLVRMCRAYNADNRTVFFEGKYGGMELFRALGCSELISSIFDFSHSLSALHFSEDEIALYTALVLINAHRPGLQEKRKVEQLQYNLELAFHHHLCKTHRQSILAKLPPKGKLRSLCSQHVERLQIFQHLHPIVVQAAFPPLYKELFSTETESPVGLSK
Method in brief: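 Cell-free AlphaScreen measuring test compound interference with RORγt binding to SRC-1 coactivator peptide. […] Vehicle (DMSO) wells are set as 100% control and wells lacking protein as 0% control.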

[1] = Aqueous solubility measurement; format: physicochemical; conditions: PBS pH 7.4, pH 7.4, aqueous buffer, kinetic from dmso stock
[2] = Metabolic stability in human liver microsomes; format: in vitro ADME; conditions: pH 7.4
TNBS-induced colitis = experiment: Mouse model of TNBS-induced colitis; format: in vivo; conditions: 10, 20 or 30 mg/kg/day by gavage
Method in brief: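 C57 male mice given TNBS to induce colitis, then vehicle or test compound at 10, 20 or 30 mg/kg/day by gavage, day 0 to day 4. Read-outs: body-weight change, CDAI, colon length, colon weight/length ratio, H&E of colon sections. Colon mRNA by RT-PCR normalised to Gapdh, Tbp and Actb. Mean ± SEM of 5–10 mice/group; p<0.05 vs TNBS or untreated.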

C[C@H](CCCOc1ccc(C(=O)O)cc1)[C@H]1CC[C@H]2[C@@H]3CC=C4C[C@@H](O)CC[C@]4(C)[C@H]3CC[C@]12C [Compound 3]
Reduction in the expression of all measured genes (IL-1β, TNFα, IL-6, CD11c) (U937 cells): 30–50% | EC50 (GPBAR1): 0.22 µM | IC50 (RORγt): 1.19 µM

C[C@H](CCCOc1ccc(C#N)cc1)[C@H]1CC[C@H]2[C@@H]3CC[C@@H]4C[C@H](O)CC[C@]4(C)[C@H]3CC[C@]12C [Compound 17]
solubility at 24 h [1]: 15 µM (≈ 6.96 µg/mL)

C[C@H](CCCOc1ccc(C#N)cc1)[C@H]1CC[C@H]2[C@@H]3CC=C4C[C@@H](O)CC[C@]4(C)[C@H]3CC[C@]12C [Compound 5]
solubility at 24 h [1]: 10 µM (≈ 4.62 µg/mL)

C[C@H](CCCOc1cccc(CO)c1)[C@H]1CC[C@H]2[C@@H]3CC=C4C[C@@H](O)CC[C@]4(C)[C@H]3CC[C@]12C [Compound 7]
EC50 (GPBAR1): 5.9 µM | microsomal CLint at 1 µM [2]: 7 µL/min/mg | Damage to the colon (macroscopic analysis and H&E histology) (TNBS-induced colitis; day 0 to day 4): decreased the damage to the colon | Severity of colitis (percentage of body weight, CDAI) (TNBS-induced colitis; day 0 to day 4): relieved by 7 in a dose-dependent manner | Colon expression of IL-10 (TNBS-induced colitis; RT-PCR of colon): strong increase | Colon expression of Rorc, IL-17A, and F (TNBS-induced colitis; RT-PCR of colon): decreased the expression | IC50 (RORγt): 0.107 µM
